In ChEMBL document CHEMBL1125607, “Novel gonadotropin-releasing hormone antagonists: peptides incorporating modified N omega-cyanoguanidino moieties” (J Med Chem, 1991):
≈ marks a conversion by molar mass, not a printed value. One block for each compound: values may come before it. Calls of active or inactive are those of the source. The rule behind the calls is not given here.

What was measured:
[1] = target: T1, Gonadotropin-releasing hormone receptor (Rattus norvegicus, UniProt P30969); assay: In vitro binding affinity of Gonadotropin-releasing hormone antagonist was measured in rat pituitary cell membranes; design: species or system Pituitary gland cell, Membrane
T1 sequence (P30969 whole entry): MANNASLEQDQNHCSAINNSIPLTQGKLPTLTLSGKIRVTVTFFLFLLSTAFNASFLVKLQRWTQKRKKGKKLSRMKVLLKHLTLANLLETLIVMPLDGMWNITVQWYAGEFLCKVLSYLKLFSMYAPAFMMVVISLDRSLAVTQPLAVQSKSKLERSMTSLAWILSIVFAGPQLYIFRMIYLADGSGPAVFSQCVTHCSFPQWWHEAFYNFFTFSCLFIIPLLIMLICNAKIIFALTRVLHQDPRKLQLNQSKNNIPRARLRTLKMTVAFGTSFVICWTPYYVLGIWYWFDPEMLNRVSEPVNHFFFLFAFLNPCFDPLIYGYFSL
Method in brief: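 Displacement binding on pituitary cell membranes with [DAla6,NMe-Leu7,Pro9-NHEt]GnRH as standard; analogue KD values calculated from potencies relative to that standard derived from displacement data.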

[2] = test system: Rattus norvegicus; assay: Potency (5 mg/rat) using anti-ovulatory assay, expressed as rat ovulating/total number of treated rats measured after sc administration; 0/7; type: functional, organism-based
[3] = test system: Rattus norvegicus; assay: Potency (2.5 mg/rat) using anti-ovulatory assay, expressed as rat ovulating/total number of treated rats measured after sc administration; 7/7; type: functional, organism-based
[4] = test system: Rattus norvegicus; assay: Potency (5 mg/rat) using anti-ovulatory assay, expressed as rat ovulating/total number of treated rats measured after sc administration; 1/6; type: functional, organism-based
[5] = test system: Rattus norvegicus; assay: Potency (2.5 mg/rat) using anti-ovulatory assay, expressed as rat ovulating/total number of treated rats measured after sc administration; 5/6; type: functional, organism-based
[6] = species: Rattus norvegicus; assay: In vitro histamine release by rat mast cells.; conditions: read-out: ED50 (the source's name)
[7] = target: Gonadotropin-releasing hormone receptor (Rattus norvegicus) (UniProt P30969); assay: Antagonist potency at GnRH receptor relative to a standard ([Ac-delta3Pro, DFpa2, DTrp3,6]GnRH).
[8] = test system: Rattus norvegicus; assay: Potency (1 mg/rat) using anti-ovulatory assay, expressed as rat ovulating/total number of treated rats measured after sc administration; 2/8; type: functional, organism-based
[9] = test system: Rattus norvegicus; assay: Potency (0.5 mg/rat) using anti-ovulatory assay, expressed as rat ovulating/total number of treated rats measured after sc administration; 7/7; type: functional, organism-based
[10] = test system: Rattus norvegicus; assay: Potency (2.5 mg/rat) using anti-ovulatory assay, expressed as rat ovulating/total number of treated rats measured after sc administration; 2/9; type: functional, organism-based
[11] = test system: Rattus norvegicus; assay: Potency (1 mg/rat) using anti-ovulatory assay, expressed as rat ovulating/total number of treated rats measured after sc administration; 5/8; type: functional, organism-based
[12] = test system: Rattus norvegicus; assay: Potency (2.5 mg/rat) using anti-ovulatory assay, expressed as rat ovulating/total number of treated rats measured after sc administration; 0/8; type: functional, organism-based
[13] = test system: Rattus norvegicus; assay: Potency (10 mg/rat) using anti-ovulatory assay, expressed as rat ovulating/total number of treated rats measured after sc administration; 4/4; type: functional, organism-based
[14] = test system: Rattus norvegicus; assay: Potency (2.5 mg/rat) using anti-ovulatory assay, expressed as rat ovulating/total number of treated rats measured after sc administration; 5/9; type: functional, organism-based
[15] = test system: Rattus norvegicus; assay: Potency (1 mg/rat) using anti-ovulatory assay, expressed as rat ovulating/total number of treated rats measured after sc administration; 6/6; type: functional, organism-based
[16] = test system: Rattus norvegicus; assay: Potency (2.5 mg/rat) using anti-ovulatory assay, expressed as rat ovulating/total number of treated rats measured after sc administration; 1/8; type: functional, organism-based
[17] = test system: Rattus norvegicus; assay: Potency (2.5 mg/rat) using anti-ovulatory assay, expressed as rat ovulating/total number of treated rats measured after sc administration; 7/9; type: functional, organism-based
[18] = test system: Rattus norvegicus; assay: Potency (5 mg/rat) using anti-ovulatory assay, expressed as rat ovulating/total number of treated rats measured after sc administration; 2/5; type: functional, organism-based
[19] = test system: Rattus norvegicus; assay: Potency (10 mg/rat) using anti-ovulatory assay, expressed as rat ovulating/total number of treated rats measured after sc administration; 0/6; type: functional, organism-based

- Kd [1]: 0.11 nM
Compound: CCCC/N=C(/NCCCC[C@H](NC(=O)[C@H](CC(C)C)NC(=O)[C@@H](CCCCNC(=O)c1cccnc1)NC(=O)[C@H](CCCCNC(=O)c1cccnc1)NC(=O)[C@H](CO)NC(=O)[C@H](Cc1c[nH]c2ccccc12)NC(=O)[C@H](Cc1c[nH]cn1)NC(=O)[C@@H]1CCC(=O)N1)C(=O)N1CCC[C@H]1C(=O)N[C@H](C)C(N)=O)NC(N)=O
- Activity [2]: Active
- Activity [3]: inactive

- Kd ([1]; pituitary gland cell): 1 nM
- EC50 [6]: 3.5 mg/L (≈ 2.59 µM)
- Relative potency [7]: 1.2
Compound: CCCC/N=C(\NC#N)NCCCC[C@H](NC(=O)[C@H](CC(C)C)NC(=O)[C@@H](CCCN=C(N)N)NC(=O)[C@H](Cc1ccc(O)cc1)NC(=O)[C@H](CO)NC(=O)[C@@H](Cc1cccnc1)NC(=O)[C@H](Cc1c[nH]cn1)NC(=O)[C@@H]1CCC(=O)N1)C(=O)N1CCC[C@H]1C(=O)N[C@H](C)C(N)=O
- Activity [4]: Active
- Activity [5]: inactive

- Relative potency [7]: 0.42
Compound: CC(C)C[C@H](NC(=O)[C@@H](CCCC/N=C(\NC#N)NC1CCCCC1)NC(=O)[C@H](CCCC/N=C(\NC#N)NC1CCCCC1)NC(=O)[C@H](CO)NC(=O)[C@H](Cc1c[nH]c2ccccc12)NC(=O)[C@H](Cc1c[nH]cn1)NC(=O)[C@@H]1CCC(=O)N1)C(=O)N[C@@H](CCCCNC(C)C)C(=O)N1CCC[C@H]1C(=O)N[C@H](C)C(N)=O
- Activity [17]: inactive

- EC50 [6]: 9.5 mg/L (≈ 7.12 µM)
- Relative potency [7]: 0.3
Compound: CC(C)C[C@H](NC(=O)[C@@H](CCCN=C(N)N)NC(=O)[C@H](Cc1ccc(O)cc1)NC(=O)[C@H](CO)NC(=O)[C@@H](CCCCNc1n[nH]c(N)n1)NC(=O)[C@H](Cc1c[nH]cn1)NC(=O)[C@@H]1CCC(=O)N1)C(=O)N[C@@H](CCCCNC(C)C)C(=O)N1CCC[C@H]1C(=O)N[C@H](C)C(N)=O
- Activity [18]: Weak activity
- Activity [19]: Active

The remaining lines, values behind:

Compound: CCCC/N=C(\NC#N)NCCCC[C@@H](NC(=O)[C@H](Cc1c[nH]cn1)NC(=O)[C@@H]1CCC(=O)N1)C(=O)N[C@@H](CO)C(=O)N[C@@H](Cc1ccc(O)cc1)C(=O)N[C@H](CCCN=C(N)N)C(=O)N[C@@H](CC(C)C)C(=O)N[C@@H](CCCCNC(C)C)C(=O)N1CCC[C@H]1C(=O)N[C@H](C)C(N)=O
- Kd [1]: 1.2 nM
- Activity [8]: Active
- Activity [9]: inactive
- EC50 [6]: 6 mg/L (≈ 4.36 µM)
- Relative potency [7]: 1.4

Compound: CC(C)C[C@H](NC(=O)[C@@H](CCC/N=C(\NC#N)NCc1ccccn1)NC(=O)[C@H](CCC/N=C(\NC#N)NCc1ccccn1)NC(=O)[C@H](CO)NC(=O)[C@H](Cc1c[nH]c2ccccc12)NC(=O)[C@H](Cc1c[nH]cn1)NC(=O)[C@@H]1CCC(=O)N1)C(=O)N[C@@H](CCCCNC(C)C)C(=O)N1CCC[C@H]1C(=O)N[C@H](C)C(N)=O
- Kd [1]: 0.41 nM
- Activity [10]: Active
- Relative potency [7]: 0.9

Compound: CCCC/N=C(\NC#N)NCCC[C@H](NC(=O)[C@H](CO)NC(=O)[C@H](Cc1c[nH]c2ccccc12)NC(=O)[C@H](Cc1c[nH]cn1)NC(=O)[C@@H]1CCC(=O)N1)C(=O)N[C@H](CCCN/C(=N/CCCC)NC#N)C(=O)N[C@@H](CC(C)C)C(=O)N[C@@H](CCCCNC(C)C)C(=O)N1CCC[C@H]1C(=O)N[C@H](C)C(N)=O
- Kd [1]: 2.1 nM
- Activity [11]: Weak activity
- Activity [12]: Active
- Relative potency [7]: 1

Compound: CC(C)C[C@H](NC(=O)[C@@H](Cc1cccnc1)NC(=O)[C@H](Cc1ccc(O)cc1)NC(=O)[C@H](CO)NC(=O)[C@H](Cc1ccc(Nc2n[nH]c(N)n2)cc1)NC(=O)[C@H](Cc1c[nH]cn1)NC(=O)[C@@H]1CCC(=O)N1)C(=O)N[C@@H](CCCCNC(C)C)C(=O)N1CCC[C@H]1C(=O)N[C@H](C)C(N)=O
- Activity [13]: inactive
- Relative potency [7]: 0.06

Compound: CCCC/N=C(\NC#N)NCCCC[C@H](NC(=O)[C@H](Cc1c[nH]cn1)NC(=O)[C@@H]1CCC(=O)N1)C(=O)N[C@@H](CO)C(=O)N[C@@H](Cc1ccc(O)cc1)C(=O)N[C@H](CCCCN/C(=N/CCCC)NC#N)C(=O)N[C@@H](CC(C)C)C(=O)N[C@@H](CCCCNC(C)C)C(=O)N1CCC[C@H]1C(=O)N[C@H](C)C(N)=O
- Activity [14]: Weak activity
- Relative potency [7]: 1.4

Compound: CC(C)C[C@H](NC(=O)[C@@H](CCCCNc1n[nH]c(N)n1)NC(=O)[C@H](Cc1ccc(O)cc1)NC(=O)[C@H](CO)NC(=O)[C@H](CCCCNc1n[nH]c(N)n1)NC(=O)[C@H](Cc1c[nH]cn1)NC(=O)[C@@H]1CCC(=O)N1)C(=O)N[C@@H](CCCCNC(C)C)C(=O)N1CCC[C@H]1C(=O)N[C@H](C)C(N)=O
- Activity [15]: inactive
- Activity [16]: Active
- Relative potency [7]: 0.6
